Reference: ChEMBL document CHEMBL1177671, “Synthesis and cytotoxic activity of a new potential DNA bisintercalator: 1,4-Bis{3-[N-(4-chlorobenzo[g]phthalazin-1-yl)aminopropyl]}piperazine” (Bioorg Med Chem, 2010)
pIC50: −log10 of the molar value.

Columns and labels:
[1] = test system: HT-29; test: Cytotoxicity against human HT-29 cells after 72 hrs by XTT assay; assay type: functional, cell-based; conditions: HT-29, 72 h
How it was run: (§1)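 Cells grown in DMEM with 10% heat-inactivated FBS, 2 mM L-glutamine, penicillin/streptomycin at 37 °C, 5% CO2, and tested Mycoplasma-negative. 1.5 × 10³ cells per well were exposed to compound over 10^-4 to 10^-9 M for 72 h at 37 °C, then read by XTT proliferation assay. Done in triplicate; IC50 is the concentration giving 50% proliferation inhibition versus untreated controls.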

[2] = test system: NCI-H460; test: Cytotoxicity against human NCI-H460 cells after 72 hrs by XTT assay; assay type: functional, cell-based; conditions: NCI-H460, 72 h; how it was run: as §1
[3] = test system: MCF7; test: Cytotoxicity against human MCF7 cells after 72 hrs by XTT assay; assay type: functional, cell-based; conditions: MCF7, 72 h; how it was run: as §1
[4] = test system: SF-268; test: Cytotoxicity against human SF268 cells after 72 hrs by XTT assay; assay type: functional, cell-based; conditions: SF-268, 72 h; how it was run: as §1
[5] = test system: Calf thymus DNA; test: Binding affinity to calf thymus DNA assessed as change in melting temperature; assay type: nucleic-acid assay; conditions: Bos taurus
How it was run: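 ct-DNA sonicated, filtered (0.45 µm) and held in sodium cacodylate buffer, I = 0.05 mol dm^-3, pH 7.0, at 7.5 × 10^-6 M base pairs. Melting was followed by absorbance at 260 nm versus temperature with increasing ligand, ligand absorbance subtracted and normalised. Tm is the transition midpoint (first-derivative maximum or tangent method). ΔTm = Tm(complex) − Tm(free DNA), averaged over ≥3 runs, error 0.5 °C.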

Structure (SMILES)	pIC50 [1]	pIC50 [2]	pIC50 [3]	pIC50 [4]	Tm [5]
CCCCNc1nnc(Cl)c2cc3ccccc3cc12	< 4.00	4.07	< 4.00	4.06	
NCCCN1CCN(CCCNc2nnc(Cl)c3cc4ccccc4cc23)CC1	4.98	5.06	5.04	4.90	
Clc1nnc(NCCCN2CCN(CCCNc3nnc(Cl)c4cc5ccccc5cc34)CC2)c2cc3ccccc3cc12	6.30	6.13	6.06	6.18	
COc1cccc2c1C(=O)c1c(O)c3c(c(O)c1C2=O)C[C@@](O)(C(=O)CO)C[C@@H]3O[C@H]1C[C@H](N)[C@H](O)[C@H](C)O1 [DOXORUBICIN]	6.55	6.58	6.49	6.66	20.6 °C
CCCCNc1nnc(NCCCC)c2cc3ccccc3cc12	5.63	5.69	5.61	5.58	
c1ccc(CCNc2nnc(NCCc3ccccc3)c3cc4ccccc4cc23)cc1	5.53	5.74	5.59	5.58	
CCCCCNc1nnc(NCCCCC)c2cc3ccccc3cc12	5.57	5.63	5.59	5.57	
